Laboratory results from ChEMBL document CHEMBL5154764, “Development of small molecules that work cooperatively with ciprofloxacin to clear salmonella biofilms in a chronic gallbladder carriage model” (Eur J Med Chem, 2022).
Calls of active or inactive are those of the source. No cut-off for these calls is given here.

What was measured:
Salmonella typhimurium [1] = assay: Antibiofilm activity against Salmonella typhimurium ATCC 14028 assessed as biofilm dispersal effect incubated for 24 hrs by crystal violet staining based spectrophotometry; assay type: functional, organism-based, Salmonella enterica subsp. enterica serovar Typhimurium; conditions: Salmonella enterica, ATCC 14028, 24 h
How it was run: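 Biofilms grown 24 h at 30 °C with nutation in TSB diluted 1:20, from 1:100-diluted LB overnight cultures set to OD600 0.8. Crystal violet staining, acetic acid solubilization, 570 nm read-out. EC50 from variable-slope fit of % biofilm remaining vs log concentration. Mean ± SD of three biological replicates.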

Salmonella typhimurium [2] = assay: Antibiofilm activity against Salmonella typhimurium ATCC 14028 assessed as inhibition of biofilm formation incubated for 24 hrs by crystal violet staining based spectrophotometry; assay type: functional, organism-based, Salmonella enterica subsp. enterica serovar Typhimurium; conditions: Salmonella enterica, ATCC 14028, 24 h
How it was run: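 LB overnight cultures (37 °C) set to OD600 0.8, diluted 1:100 into TSB diluted 1:20 in water. Compound at 0.2–100 μM or DMSO added at inoculation. Grown 24 h at 30 °C with nutation, washed, heat-fixed (60 °C, 1 h), stained with crystal violet, dye solubilized in acetic acid, read at 570 nm. IC50 from variable-slope fit of % biofilm vs log concentration. Mean ± SD of three biological replicates.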

Salmonella typhimurium [3] = assay: Antibacterial activity against Salmonella typhimurium ATCC 14028 assessed as bacterial growth inhibition at >=100 uM; assay type: functional, organism-based; conditions: Salmonella enterica subsp. enterica serovar Typhimurium
Salmonella typhimurium [4] = assay: Antibacterial activity against Salmonella typhimurium ATCC 14028 assessed as bacterial growth inhibition at >=12.5 uM; assay type: functional, organism-based; conditions: Salmonella enterica subsp. enterica serovar Typhimurium
Salmonella typhimurium [5] = assay: (§1) Antibacterial activity against Salmonella typhimurium ATCC 14028 infected in 129X1/SvJ NRAMP +/+ mouse gallstone model assessed as log reduction in bacterial burden in gallblader at 10 mg/kg/day, ip administered from 5 to 15 consecutive days and measured on day 15 in presence of 1 mg/kg/day ciprofloxacin; assay type: functional, Salmonella enterica subsp. enterica serovar Typhimurium; conditions: time 10 day
Salmonella typhimurium [6] = assay: as §1, with “5” for “10”, “for” for “from”, “days of post infection” for “days”; assay type: functional, Salmonella enterica subsp. enterica serovar Typhimurium; conditions: time 10 day
How it was run: (§2)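 129X1/SvJ NRAMP+/+ mice given a lithogenic diet (chow plus 1% cholesterol, 0.5% cholic acid) for 8 weeks. Infected i.p. with ~10^3 CFU in 200 μL PBS. Treated daily i.p. on days 5–15 post-infection; vehicle 5% DMSO in PBS. Day 15: gallbladder, liver and spleen homogenized in 1 mL PBS, serially diluted and plated on LB agar (37 °C, 16 h) for CFU counts. One-way ANOVA with Tukey correction.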

Salmonella typhimurium [7] = assay: Antibacterial activity against Salmonella typhimurium ATCC 14028 assessed as bacterial growth inhibition at >= 50 uM; assay type: functional, organism-based; conditions: Salmonella enterica subsp. enterica serovar Typhimurium
Salmonella typhimurium [8] = assay: (§3) Antibacterial activity against Salmonella typhimurium ATCC 14028 infected in 129X1/SvJ NRAMP +/+ mouse gallstone model assessed as reduction in bacterial burden in spleen at 5 mg/kg/day, ip administered for 5 to 15 consecutive days of post infection and measured on day 15 in presence of 4 mg/kg/day ciprofloxacin; assay type: functional, organism-based; conditions: Salmonella enterica subsp. enterica serovar Typhimurium, time 10.0 day; how it was run: as §2
Salmonella typhimurium [9] = assay: as §3, with “gallblader” for “spleen”; assay type: functional, organism-based; conditions: Salmonella enterica subsp. enterica serovar Typhimurium, time 10.0 day; how it was run: as §2
Salmonella typhimurium [10] = assay: as §3, with “liver” for “spleen”; assay type: functional, organism-based; conditions: Salmonella enterica subsp. enterica serovar Typhimurium, time 10.0 day; how it was run: as §2
Salmonella typhimurium [11] = assay: Antibacterial activity against Salmonella typhimurium ATCC 14028 infected in 129X1/SvJ NRAMP +/+ mouse gallstone model assessed as reduction in bacterial burden in liver at 2 mg/kg/day, ip administered from 5 to 15 consecutive days and measured on day 15; assay type: functional, organism-based; conditions: Salmonella enterica subsp. enterica serovar Typhimurium, time 10.0 day; how it was run: as §2
Salmonella typhimurium [12] = assay: Antibacterial activity against Salmonella typhimurium ATCC 14028 infected in 129X1/SvJ NRAMP +/+ mouse gallstone model assessed as reduction in bacterial burden in spleen at 2 mg/kg/day, ip administered from 5 to 15 consecutive days and measured on day 15; assay type: functional, organism-based; conditions: Salmonella enterica subsp. enterica serovar Typhimurium, time 10.0 day; how it was run: as §2
Salmonella typhimurium [13] = assay: Antibacterial activity against Salmonella typhimurium ATCC 14028 infected in 129X1/SvJ NRAMP +/+ mouse gallstone model assessed as log reduction in bacterial burden in gallblader at 4 mg/kg/day, ip administered from 5 to 15 consecutive days and measured on day 15; assay type: functional, Salmonella enterica subsp. enterica serovar Typhimurium; conditions: time 10 day; how it was run: as §2

EC50 (Salmonella typhimurium [1]) [µM]	IC50 (Salmonella typhimurium [2]) [µM]	Compound	also measured
> 12000	> 200	CN(Cc1ccsc1)CC1CCN(Cc2c(F)cccc2F)CC1	growth inhibition (GI) (Salmonella typhimurium [3]): Active
1810	2.7	CN(Cc1ccsc1)CC1CCN(Cc2ccccc2Cl)CC1	
70	2.7	CN(Cc1ccsc1)CC1CCN(Cc2cccc(Cl)c2Cl)CC1	
69	3	CN(Cc1ccsc1)CC1CCN(CCc2ccc(Cl)cc2)CC1	
55	3.9	CN(Cc1ccsc1)CC1CCN(Cc2ccc(Cl)c(Cl)c2)CC1	
829	5.7	CN(Cc1ccsc1)CC1CCN(CCc2ccccc2F)CC1	log(activity) (Salmonella typhimurium [5]): 3; log(activity) (Salmonella typhimurium [6]): 2
79	4.9	CN(Cc1ccsc1)CC1CCN(Cc2ccccc2Br)CC1	
127	8.5	CN(Cc1ccsc1)CC1CCN(Cc2ccc(Br)cc2)CC1	
45	1.4	CN(Cc1ccsc1)CC1CCN(CCc2ccc(Cl)c(Cl)c2)CC1	growth inhibition (GI) (Salmonella typhimurium [7]): Active
1050	8.7	CN(Cc1ccsc1)CC1CCN(Cc2cccc(F)c2)CC1	
196	15.8	CN(Cc1ccsc1)CC1CCN(Cc2cc(Cl)ccc2Cl)CC1	
87	3	CN(Cc1ccsc1)CC1CCN(CCc2ccc(F)c(F)c2)CC1	
59	5.4	CN(Cc1ccsc1)CC1CCN(CCCc2ccccc2Cl)CC1	
125	8.8	CN(Cc1ccsc1)CC1CCN(Cc2ccccc2F)CC1	
> 12000	> 200	CN(Cc1ccsc1)CC1CCN(CCc2cc(F)cc(F)c2)CC1	growth inhibition (GI) (Salmonella typhimurium [7]): Active
232	6	CN(Cc1ccsc1)CC1CCN(CCc2ccccc2Cl)CC1	
140	20.9	CN(Cc1ccsc1)CC1CCN(Cc2ccccc2C(F)(F)F)CC1	growth inhibition (GI) (Salmonella typhimurium [3]): Active
138	6.3	CN(Cc1ccsc1)CC1CCN(CCc2c(F)cccc2F)CC1	
> 12000	21.2	CN(Cc1ccsc1)CC1CCN(CCc2ccccc2)CC1	
57	3	CN(Cc1ccsc1)CC1CCN(CCc2ccc(Br)cc2)CC1	
934	5.9	CN(Cc1ccsc1)CC1CCN(Cc2ccc(Cl)cc2)CC1	
22	2.5	CN(Cc1ccsc1)CC1CCN(CCc2ccc(Cl)cc2Cl)CC1	
60	4.3	CN(Cc1ccsc1)CC1CCN(CCc2ccccc2I)CC1	growth inhibition (GI) (Salmonella typhimurium [7]): Active
221	11.5	CN(Cc1ccsc1)CC1CCN(CCCc2ccccc2F)CC1	
> 12000	78.1	CN(Cc1ccsc1)CC1CCN(CCCc2ccccc2)CC1	
45	1.6	CN(Cc1ccsc1)CC1CCN(CCc2cc(Cl)cc(Cl)c2)CC1	growth inhibition (GI) (Salmonella typhimurium [7]): Active
388	6.9	CN(Cc1ccsc1)CC1CCN(CCc2cccc(F)c2)CC1	
77	5.7	CN(Cc1ccsc1)CC1CCN(Cc2ccc(I)cc2)CC1	
235	16.8	CN(Cc1ccsc1)CC1CCN(CCc2ccc(F)cc2)CC1	
299	5.2	CN(Cc1ccsc1)CC1CCN(Cc2cccc(Cl)c2)CC1	

The next lines start with the compound.

Compound	EC50 (Salmonella typhimurium [1]) [µM]	IC50 (Salmonella typhimurium [2]) [µM]	also measured
CN(Cc1ccsc1)CC1CCN(CCc2ccccc2C(F)(F)F)CC1	60	12.7	
CN(Cc1ccsc1)CC1CCN(Cc2cccc(I)c2)CC1	92	10	
CN(Cc1ccsc1)CC1CCN(Cc2cccc(Br)c2)CC1	142	6.5	
CN(Cc1ccsc1)CC1CCN(Cc2ccccc2I)CC1	79	5.4	
CN(Cc1ccsc1)CC1CCN(Cc2ccccc2)CC1	> 12000	26.7	
CN(Cc1ccsc1)CC1CCN(CCc2cccc(-c3ccccc3)c2)CC1	31	1.8	growth inhibition (GI) (Salmonella typhimurium [4]): Active
CN(Cc1ccsc1)CC1CCN(Cc2ccc(F)c(F)c2)CC1	3800	7.2	
CN(Cc1ccsc1)CC1CCN(Cc2ccc(F)cc2)CC1	443	12.9	
CN(Cc1ccsc1)CC1CCN(Cc2cccc(F)c2F)CC1	870	146	growth inhibition (GI) (Salmonella typhimurium [3]): Active
CN(Cc1ccsc1)CC1CCN(CCc2cc(Br)cc(Br)c2)CC1	42	3.4	growth inhibition (GI) (Salmonella typhimurium [3]): Active
CN(Cc1ccsc1)CC1CCN(CCc2ccc(I)cc2)CC1	89	2.6	growth inhibition (GI) (Salmonella typhimurium [7]): Active
CC(C)c1ccc(CCN2CCC(CN(C)Cc3ccsc3)CC2)cc1	123	2.3	growth inhibition (GI) (Salmonella typhimurium [4]): Active
CN(Cc1ccsc1)CC1CCNCC1	442	138	
CN(Cc1ccsc1)CC1CCN(CCc2ccc(Br)c(Br)c2)CC1			Activity (Salmonella typhimurium [8]): Active; Activity (Salmonella typhimurium [9]): Active; growth inhibition (GI) (Salmonella typhimurium [4]): Active; log(activity) (Salmonella typhimurium [6]): 4.5; Activity (Salmonella typhimurium [10]): Active
CNCC1CCN(CCc2ccccc2F)CC1			growth inhibition (GI) (Salmonella typhimurium [3]): Active
CN(Cc1ccsc1)CC1CCN(CCc2cccc(Cl)c2)CC1	135	2	growth inhibition (GI) (Salmonella typhimurium [3]): Active
CN(Cc1ccsc1)CC1CCN(CCc2ccc(-c3ccccc3)cc2)CC1			growth inhibition (GI) (Salmonella typhimurium [4]): Active; log(activity) (Salmonella typhimurium [6]): 3.5
Cc1ccccc1CN1CCC(CN(C)Cc2ccsc2)CC1	247	6.3	
CN(Cc1ccsc1)CC1CCN(Cc2ccc(Br)c(Br)c2)CC1	32	11.9	
CN(Cc1ccsc1)CC1CCN(CCc2cccc(Cl)c2Cl)CC1			log(activity) (Salmonella typhimurium [6]): 1.5
CN(Cc1ccsc1)CC1CCN(CCc2cccc(Br)c2)CC1	83	3.6	growth inhibition (GI) (Salmonella typhimurium [3]): Active
CN(Cc1ccsc1)CC1CCN(CCc2cccc3ccccc23)CC1	28	2.5	growth inhibition (GI) (Salmonella typhimurium [7]): Active
COc1ccccc1CCN1CCC(CN(C)Cc2ccsc2)CC1	11800	16.9	
CN(Cc1ccsc1)CC1CCN(CCc2ccccc2Br)CC1	308	7.2	
CN(Cc1ccsc1)CC1CCN(CCc2cccc(I)c2)CC1	44	4	
CN(Cc1ccsc1)CC1CCN(Cc2cc(F)cc(F)c2)CC1	> 12000	14.2	
O=C(O)c1cn(C2CC2)c2cc(N3CCNCC3)c(F)cc2c1=O [CIPROFLOXACIN]			Activity (Salmonella typhimurium [11]): Active; Activity (Salmonella typhimurium [12]): Active; log(activity) (Salmonella typhimurium [13]): 3
